Assay [1] in a line: Her2 expression decrease, cell viability multiplex – SKBR3 breast tumor cells, AlphaScreen, ATP viability, primary screen (AID 461;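 active = Her2 level under about 52% in both replicate screens, with viability over 70% of control, limit read from the data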;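 as to Her2 level: lower value means less Her2 protein in the cells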;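 as to viability: percent of carrier control wells set as 100% viability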). Particulars: SKBR3 Her2 protein level, 18-24 h, measured here: SKBR3 viability, ATP luminescence, at 10 µM.
For assay [2], the target named is Receptor tyrosine-protein kinase erbB-2 (Homo sapiens) (UniProt P04626). The assay is described as above. Particulars: 18-24 h, at 10 µM, stronger effect = lower value.
Assay [3] is described as follows: reduced viability of SK-BR-3 breast cancer cells – cell-based, 24 h, human, pilot screen (AID 572;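 active = viability at or below 10% of carrier control in both of two separate runs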;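 also: compound exposure lasted between 18 and 24 h rather than exactly 24 h; 100% = carrier-treated control wells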). Particulars: SK-BR-3 viability, CellTiter-Glo luminescence, at 10 µM, stronger effect = lower value. (In general: ATP-based viability assays read luminescence as a measure of living cells.)
Assay [4] can be described thus: HUVEC growth inhibition – cell-based, human, primary screen (AID 575;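 active = viability at or below 30% in both replicate assays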;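 also: 100% = median of untreated cell wells with 0.1% DMSO on each plate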). Particulars: HUVEC proliferation, CellTiter-Glo luminescence, 72 h; at 10 µM; stronger effect = lower value. The method, boiled down: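 System – primary HUVEC, no more than 12 passages · Medium – Low-serum (2% FBS) EBM, supplemented · Times – 72 h exposure, 37 °C, 5% CO2, 30 min RT equilibration · Measured by – luminescent ATP assay · Read-out – % viability relative to median vehicle-well signal on each plate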

Assay [5] can be described thus: H69AR cell proliferation blockers – human, duplicate replicates, primary screen (AID 580;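 active = viability at or under a set limit in both replicates, limit being median viability minus 3 SD, cut at about 48% in these data, passing the limit was not always enough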;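 also: 100% = mean luminescence of untreated wells and 0% = no signal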). Particulars: H69AR lung tumor cells viability, ATP luminescence, 72 h; at 10 µM; stronger effect = lower value.
Assay [6] in a line: MRP1 drug-resistance reversers in H69AR cells – cell-based, doxorubicin co-treatment, pilot screen (AID 601). Particulars: CellTiter-Glo, 72 h, at 10 µM; for differential viability (reversal): stronger effect = higher value.
Assay [7] is described as follows: yeast transport mutant growth inhibition pilot in 384-well plates, post-Golgi transport modulator project (AID 636; in the data active = inhibition above about 31%). Particulars: absorbance 615 nm, about 18 h, stronger effect = higher value.
A short description of assay [8]: growth suppression of yeast trafficking mutant, preliminary HTS, modulators of trafficking downstream of Golgi apparatus project, 1536-format plate, OD 615 nm (AID 637; in the data active = inhibition above about 30%). Particulars: yeast transport mutant growth, absorbance 615 nm, 18 h; stronger effect = higher value.
Where [9] appears, read: H69AR cells + 2 uM doxorubicin, measured here: viability with 2 uM doxorubicin, stronger effect = lower value.
[10] abbreviates: H69AR cells, compound alone cytotoxicity.

Activity calls are given as the source filed them.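 The calls were made as follows, unless noted: active = viability loss from added drug above about 55%, and viability with drug at most 40%, in both replicates (limit read from the data, passing the limit was not always enough); inconclusive = both conditions met in only one replicate; inactive = neither replicate meets both conditions.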

Chain of Receptor tyrosine-protein kinase erbB-2 (Homo sapiens) (P04626 whole entry, looked up): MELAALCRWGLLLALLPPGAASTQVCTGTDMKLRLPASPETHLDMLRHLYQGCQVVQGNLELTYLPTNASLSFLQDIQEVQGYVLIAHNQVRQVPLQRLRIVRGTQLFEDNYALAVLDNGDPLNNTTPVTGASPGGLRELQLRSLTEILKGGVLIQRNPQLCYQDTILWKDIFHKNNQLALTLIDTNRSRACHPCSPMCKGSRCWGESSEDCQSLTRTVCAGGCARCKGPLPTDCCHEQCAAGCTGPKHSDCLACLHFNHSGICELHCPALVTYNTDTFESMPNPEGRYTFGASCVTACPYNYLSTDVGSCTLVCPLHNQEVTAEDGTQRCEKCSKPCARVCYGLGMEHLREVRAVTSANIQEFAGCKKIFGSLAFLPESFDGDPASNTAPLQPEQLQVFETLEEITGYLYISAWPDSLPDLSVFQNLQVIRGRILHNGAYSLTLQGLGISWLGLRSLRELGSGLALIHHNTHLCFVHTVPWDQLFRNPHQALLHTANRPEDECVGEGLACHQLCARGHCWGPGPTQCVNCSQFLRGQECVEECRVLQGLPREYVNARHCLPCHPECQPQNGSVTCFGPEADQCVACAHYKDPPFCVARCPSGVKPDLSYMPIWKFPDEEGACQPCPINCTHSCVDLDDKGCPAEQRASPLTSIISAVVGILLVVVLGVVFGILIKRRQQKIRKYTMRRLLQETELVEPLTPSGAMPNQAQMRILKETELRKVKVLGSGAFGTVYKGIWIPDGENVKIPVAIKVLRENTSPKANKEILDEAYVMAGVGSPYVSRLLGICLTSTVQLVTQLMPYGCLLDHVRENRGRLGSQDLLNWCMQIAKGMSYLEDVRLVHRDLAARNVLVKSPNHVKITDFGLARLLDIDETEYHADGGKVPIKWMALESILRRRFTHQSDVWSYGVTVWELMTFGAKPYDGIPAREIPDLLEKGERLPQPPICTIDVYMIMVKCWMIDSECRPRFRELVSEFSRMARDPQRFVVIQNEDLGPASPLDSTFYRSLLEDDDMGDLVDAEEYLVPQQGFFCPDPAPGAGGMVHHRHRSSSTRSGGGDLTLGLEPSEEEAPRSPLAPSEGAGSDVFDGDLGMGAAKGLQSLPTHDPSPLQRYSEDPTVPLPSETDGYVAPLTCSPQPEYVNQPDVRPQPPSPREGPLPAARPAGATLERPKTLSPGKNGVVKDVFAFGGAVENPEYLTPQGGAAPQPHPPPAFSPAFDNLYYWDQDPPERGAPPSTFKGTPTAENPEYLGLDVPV

For `CCC(=O)/C=C1\Sc2ccc(OC)cc2N1CCO`, the viability (commonly a read-out of living cells in per cent, often relative to untreated cells) in assay [1] is 120%; in assay [3], 120% (inactive); in assay [4], 98.6% (inactive); in assay [5], 87.8% (inactive); in assay [6] (setting [9]), 85.7%; in assay [6] (setting [10]), 87.8%. The Her2 level in assay [2] is 98% (inactive). The differential viability (reversal) in assay [6] (H69AR cells + 2 uM doxorubicin) was 2.07% (inactive). Also, the inhibition (usually the drop in the measured response relative to a control, in per cent) was -4.21% (inactive) in assay [7] and -4.68% (inactive) in assay [8].

As for `Cc1cc(C)c2c(n1)nn1c(N3CCN(c4cccc(Cl)c4)CC3)cc(C)nc21`, the viability in assay [1] is 98.5%; in assay [3] it was 98.5% (inactive); in assay [4], 61.8% (inactive); in assay [5], 23.1% (active); in assay [6] (setting [9]) it was 16.7%; in assay [6] (setting [10]), 23.1%. Moreover, the Her2 level in assay [2] was 83.5% (inactive). The differential viability (reversal) in assay [6] (H69AR cells + 2 uM doxorubicin) is 6.38% (inactive). In addition, the inhibition in assay [7] is -5.68% (inactive); in assay [8] it was 3.65% (inactive).

In the case of `Cc1cccc2sc(NC(=O)Cn3cccc3)nc12`, the viability in assay [1] is 87%; in assay [3], 87% (inactive); in assay [4], 107% (inactive); in assay [5], 89.6% (inactive); in assay [6] (setting [9]) it was 97.8%; in assay [6] (setting [10]), 89.6%. The Her2 level in assay [2] is 93.5% (inactive). The differential viability (reversal) in assay [6] (H69AR cells + 2 uM doxorubicin) is -8.27% (inactive). Also, the inhibition in assay [7] was -1.67% (inactive); in assay [8], -1.83% (inactive).

For `O=C(COc1ccccc1)NCCSCc1ccco1`, the viability in assay [1] is 109%; in assay [3], 109% (inactive); in assay [4] it was 104% (inactive); in assay [5], 89.3% (inactive); in assay [6] (setting [9]), 79.4%; in assay [6] (setting [10]), 89.3%. Besides, in assay [2], the Her2 level is 98.5% (inactive). In addition, the differential viability (reversal) in assay [6] (H69AR cells + 2 uM doxorubicin) was 9.83% (inactive). Also, the inhibition in assay [7] is -6.49% (inactive); in assay [8], -5.67% (inactive).

Regarding `Cc1oc(-c2ccccc2Cl)nc1CSCC(=O)N1CCCC1`, the viability in assay [1] is 72%; in assay [3], 72% (inactive); in assay [4] it was 79.4% (inactive); in assay [5], 99.5% (inactive); in assay [6] (setting [9]), 85%; in assay [6] (setting [10]), 99.5%. Further, the Her2 level in assay [2] was 86.5% (inactive). The differential viability (reversal) in assay [6] (H69AR cells + 2 uM doxorubicin) was 14.6% (inactive). The figures for the inhibition in assay [7] and in assay [8] were -0.93% (inactive) and 6.61% (inactive), respectively.

In the case of `CN(C)C(CN1C(=O)C2CC=CCC2C1=O)c1cn(C)c2ccccc12` (stereo not given), the viability is 104% in assay [1]; 104% (inactive) in assay [3]; 89.9% (inactive) in assay [4]; 95.4% (inactive) in assay [5]; 88.7% in assay [6] (setting [9]); 95.4% in assay [6] (setting [10]). The Her2 level in assay [2] was 85.5% (inactive). Also, the differential viability (reversal) in assay [6] (H69AR cells + 2 uM doxorubicin) is 6.72% (inactive). Moreover, the inhibition is -6.71% (inactive) in assay [7] and -1.59% (inactive) in assay [8].

`O=C(NC1CCS(=O)(=O)C1)c1c(NC(=O)C2COc3ccccc3O2)sc2c1CCCC2` (stereo not given): the viability in assay [1] is 67%; in assay [3], 67% (inactive); in assay [4], 45.3% (inactive); in assay [5], 38.3% (active); in assay [6] (setting [9]) it was 36%; in assay [6] (setting [10]) it was 38.3%. In addition, in assay [2], the Her2 level was 69.5% (inactive). In addition, in assay [6] (H69AR cells + 2 uM doxorubicin), the differential viability (reversal) was 2.25% (inactive). Moreover, the results for the inhibition in assay [7] and in assay [8] were -4.67% (inactive) and -1.61% (inactive), respectively.

For `CCOc1ccc2nc(NC(=O)CSc3nnnn3C3CCCCC3)sc2c1`, the viability is 92% in assay [1]; 92% (inactive) in assay [3]; 59.7% (inactive) in assay [4]; 63.5% (inactive) in assay [5]; 58.8% in assay [6] (setting [9]); 63.5% in assay [6] (setting [10]). Besides, the Her2 level in assay [2] was 108% (inactive). The differential viability (reversal) in assay [6] (H69AR cells + 2 uM doxorubicin) is 4.67% (inactive). Further, the inhibition is 9.08% (inactive) in assay [7] and -0.33% (inactive) in assay [8].

For the molecule `COc1ccc(NC(=O)c2cc(C(C)C)on2)c(OC)c1`, the viability in assay [1] was 93.5%; in assay [3], 93.5% (inactive); in assay [4], 79.5% (inactive); in assay [5], 88% (inactive); in assay [6] (setting [9]) it was 90.6%; in assay [6] (setting [10]) it was 88%. Further, the Her2 level in assay [2] was 85.5% (inactive). For the same molecule, the differential viability (reversal) in assay [6] (H69AR cells + 2 uM doxorubicin) was -2.67% (inactive). Moreover, the inhibition is 0.51% (inactive) in assay [7] and -2% (inactive) in assay [8].

In the case of `Cc1ccnc(NC(=O)CCC(=O)N(CC(=O)NC2CCCCC2)c2cccc(C)c2C)c1`, the viability is 92.5% in assay [1]; 92.5% (inactive) in assay [3]; 92.1% (inactive) in assay [4]; 86.7% (inactive) in assay [5]; 94.5% in assay [6] (setting [9]); 86.7% in assay [6] (setting [10]). The Her2 level in assay [2] is 97.5% (inactive). In assay [6] (H69AR cells + 2 uM doxorubicin), the differential viability (reversal) is -7.79% (inactive). Besides, the inhibition in assay [7] is 0% (inactive); in assay [8] it was 22.6% (inactive).

As to `Cc1noc(C)c1CSc1nc2cc(S(=O)(=O)N3CCOCC3)ccc2o1`, the viability in assay [1] was 98.5%; in assay [3] it was 98.5% (inactive); in assay [4], 96.7% (inactive); in assay [5], 83.6% (inactive); in assay [6] (setting [9]), 83.9%; in assay [6] (setting [10]) it was 83.6%. Moreover, the Her2 level in assay [2] is 93% (inactive). In addition, the differential viability (reversal) in assay [6] (H69AR cells + 2 uM doxorubicin) was -0.29% (inactive). Moreover, the figures for the inhibition in assay [7] and in assay [8] were -5.48% (inactive) and 5.56% (inactive), respectively.

In the case of `CCCNC(=O)Nc1ccccc1C(=O)Nc1ccc(OC)cc1`, the viability in assay [1] was 85%; in assay [3], 85% (inactive); in assay [4] it was 85.7% (inactive); in assay [5], 94.6% (inactive); in assay [6] (setting [9]) it was 104%; in assay [6] (setting [10]), 94.6%. In addition, in assay [2], the Her2 level is 81% (inactive). Besides, in assay [6] (H69AR cells + 2 uM doxorubicin), the differential viability (reversal) is -9.12% (inactive). In addition, the inhibition in assay [7] was -4.46% (inactive); in assay [8], -2.3% (inactive).

For the molecule `Nn1c(SCC(=O)Nc2ccc3c(c2)OCO3)nnc1C1CC1`, the viability is 102% in assay [1]; 102% (inactive) in assay [3]; 105% (inactive) in assay [4]; 94.2% (inactive) in assay [5]; 92.2% in assay [6] (setting [9]); 94.2% in assay [6] (setting [10]). Also, the Her2 level in assay [2] was 78.5% (inactive). Also, the differential viability (reversal) in assay [6] (H69AR cells + 2 uM doxorubicin) was 2% (inactive). Also, the inhibition in assay [7] was -5.41% (inactive); in assay [8], 8.25% (inactive).

As for `N#Cc1nc(-c2ccco2)oc1NCCc1ccccc1`, the viability in assay [1] was 92.5%; in assay [3] it was 92.5% (inactive); in assay [4] it was 90.6% (inactive); in assay [5], 97.4% (inactive); in assay [6] (setting [9]), 82.6%; in assay [6] (setting [10]), 97.4%. Besides, the Her2 level in assay [2] is 98.5% (inactive). For the same molecule, in assay [6] (H69AR cells + 2 uM doxorubicin), the differential viability (reversal) is 14.8% (inactive). Further, the figures for the inhibition in assay [7] and in assay [8] were -5.58% (inactive) and -10.5% (inactive), respectively.

(Values after PubChem BioAssay.)
